UBC13 polyUb: human UBC13 polyubiquitination inhibition | P61088 | UBC13 polyubiquitin chain formation, TR-FRET | inhibition, % at 20 µM | 330,000 tested, 0.47% active | AID 485273; in the data active = inhibition above about 45%, passing the limit was not always enough
SENP8 block-1: SENP8 protease inhibition; AID 2540; purified SENP8, Z-RLRGG-aminoluciferin cleavage, luminescence; inhibition, % at 10 µM; 330,000 tested, 1.2% active; in the data active = inhibition above about 50%
Target sequence (Q96LD8 whole entry, looked up): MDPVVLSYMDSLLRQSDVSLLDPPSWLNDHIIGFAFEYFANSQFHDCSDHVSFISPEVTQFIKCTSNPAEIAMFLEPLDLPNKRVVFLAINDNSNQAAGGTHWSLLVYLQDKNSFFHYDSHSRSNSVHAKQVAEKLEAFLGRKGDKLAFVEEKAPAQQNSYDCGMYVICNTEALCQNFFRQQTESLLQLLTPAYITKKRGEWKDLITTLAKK
Apaf1 inhib: blocks human Apaf-1 apoptosome activity. inhibition, % at 20 µM. 330,000 tested, 0.71% active. O14727. reconstituted apoptosome caspase-3 activity, DEVD-Rh110 fluorescence; active = inhibition of at least 40% at 20 µM;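 also: plate controls were DMSO wells for no effect and DEVD-CHO caspase inhibitor wells for full effect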
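Material: cell-free apoptosome with Apaf-1, procaspase-3 and caspase-9; Buffer or medium: Hepes pH 7.5 with detergent and BSA; Reagent: cytochrome c trigger plus (Z-DEVD)2-Rh110 caspase-3 substrate; Times: compound with Apaf-1, dATP, procaspase-3 30 min, then 50 min reaction, room temperature; Technique: Rh110 fluorescence intensity.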
SENP8 block-2: blocks human SENP8 cleavage of Nedd8 substrate. Q96LD8. recombinant SENP8, Nedd8 substrate fluorescence. inhibition, % at 20 µM. 360,000 tested, 0.64% active. AID 602440; in the data active = inhibition mostly above about 40%, no sharp cut-off; inactive = mostly below about 27%
SENP6 inh: SENP6 protease inhibition; Recombinant SENP6 catalytic domain, aminoluciferin luminescence; inhibition, % at 10 µM; 330,000 tested, 1.8% active; AID 2599;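 active = inhibition above about 50% at the single tested dose, limit read from the data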;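 also: plate controls were DMSO wells with enzyme for no effect and DMSO wells lacking enzyme for full effect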
SENP7 block: inhibitors of human SENP7 protease | Q9BQF6 | recombinant SENP7, Z-RLRGG-aminoluciferin luminescence, 40 min | inhibition, % at 5 µM | 330,000 tested, 1.5% active;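 active = inhibition above about 50% at the single test dose, limit read from the data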;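 also: plate controls were DMSO with enzyme for no effect and no enzyme buffer wells for full effect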
SENP8 confirm: confirmation of human SENP8 protease inhibitors; shares compounds with SENP7 block; Recombinant SENP8, Z-RLRGG-aminoluciferin luminescence, 60 min; inhibition, % at 12.5 µM; 6,200 tested, 40% active;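 active = mean inhibition across replicates above about 50%, limit read from the data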
SENP6 confirm: confirmation of human SENP6 protease inhibitors. 6,200 tested, 58% active. shares compounds with SENP7 block. inhibition, % at 12.5 µM. recombinant SENP6, Z-RLRGG-aminoluciferin luminescence
SENP7 confirm: human SENP7 inhibition, confirmed | AID 488917 | recombinant SENP7, Z-RLRGG-aminoluciferin luminescence, 40 min | inhibition, % at 12.5 µM | shares compounds with SENP7 block | 6,200 tested, 69% active
Casp3 SENP sel: inhibits human caspase-3 in SENP selectivity test. AID 488918. 6,200 tested, 60% active. purified caspase-3, Z-DEVD-aminoluciferin luminescence, 60 min. inhibition, % at 12.5 µM. shares compounds with SENP7 block;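 active = mean inhibition above about 50%, limit read from the data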;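 also: plate controls were enzyme with DMSO for no effect and wells without caspase-3 for full effect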
Target sequence (P42574 28-227 limits assumed): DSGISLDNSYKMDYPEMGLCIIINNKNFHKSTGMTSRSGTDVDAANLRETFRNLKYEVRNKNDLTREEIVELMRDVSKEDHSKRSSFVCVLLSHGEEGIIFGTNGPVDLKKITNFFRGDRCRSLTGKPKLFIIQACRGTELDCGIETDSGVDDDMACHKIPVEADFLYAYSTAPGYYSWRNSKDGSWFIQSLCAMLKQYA
SENP luc ctr: counter-screen for SENP inhibitors: luminescence interference; shares compounds with SENP7 block; Pre-incubated SENP8/Z-RLRGG-aminoluciferin, luciferase luminescence interference; inhibition, % at 12.5 µM; 6,200 tested, 39% active;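 active = mean inhibition above about 50% when retested at one dose, limit read from the data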;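 also: plate controls were DMSO wells with completed reaction for no effect and substrate without enzyme for full effect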
* marks the source's active call; other numbers are inactive results; / = not tested or not shown. Most compounds without a hit are left out; they make up all but 3% or so of the library.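 The calls were made as follows, unless noted: active = mean inhibition above about 50% in the one-dose retest (limit read from the data); inactive = the rest.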

SMILES | UBC13 polyUb | SENP8 block-1 | Apaf1 inhib | SENP8 block-2 | SENP6 inh | SENP7 block | SENP8 confirm | SENP6 confirm | SENP7 confirm | Casp3 SENP sel | SENP luc ctr
COc1ccc(OC(=O)Nc2ccccc2)cc1 | 2 | 83* | 0 | 10 | 82* | -8 | 2 | 88* | 100* | 92* | 86*
O=C(CSc1ccc(-c2nc3ccccc3[nH]2)cn1)Nc1ccc(S(=O)(=O)NC2CC2)cc1 | 4 | 71* | 6 | -264 | 85* | 72* | 82* | 48 | 98* | 56* | 86*
COc1cccc(C(O)c2nc(-c3cnn(C)c3)cs2)c1 (centres undefined) | / | / | / | 14 | / | / | / | / | / | / | /
CN1CCN(c2ncnc3c2ncn3[C@H]2CN(Cc3ccncc3)C[C@@H](CO)O2)CC1 | / | / | / | 15 | / | / | / | / | / | / | /
O=C(O)c1ccc(N/N=C/c2c(F)cccc2Cl)cc1 | 4 | 96* | 2 | -12 | 97* | 98* | 100* | 101* | 104* | 96* | 99*
CCCN1C(=O)/C(=C/c2nc3ccccc3c(=O)[nH]2)c2cc(C)ccc21 | -26 | -2 | 4 | -23 | 92* | 4 | 5 | 4 | 9 | 5 | 1
CCC(=O)Nc1nc2ccc(S(C)(=O)=O)cc2s1 | 6 | 3 | 0 | 13 | -16 | -6 | / | / | / | / | /
Cc1nc2c3cnn(-c4ccc(C)c(C)c4)c3ncn2n1 | 0 | 38 | 23 | -482 | 58* | 44 | 41 | 41 | 68* | 79* | 36
CN(C)c1ccc(/C=N/NC(=O)c2ccn(C)n2)cc1 | -9 | -16 | -8 | -420 | -4 | -5 | / | / | / | / | /
O=C(NCCCN1CCCC1=O)[C@H](CSCc1ccccc1)N1Cc2ccccc2C1=O | 2 | -2 | 4 | 19 | 8 | 4 | / | / | / | / | /
CC(C)OCCCNc1nc(Cl)nc2c1cnn2C | / | / | / | 5 | / | / | / | / | / | / | /
Cn1c(SCc2ccccc2F)nc2cccnc21 | -2 | 25 | 2 | 10 | 60* | 48 | 54* | 51* | 81* | 64* | 57*
O=[N+]([O-])c1cc(CN(CCO)CCO)ccc1O | -5 | 3 | -29 | 18 | 5 | 5 | / | / | / | / | /
O=C(Nc1ccc(Br)cc1)c1cc2ccccn2n1 | 3 | 71* | -13 | 37 | -8 | 64* | 35 | 36 | 88* | 65* | 44
Cc1ccccc1NC(=O)Nc1nc2ccc(S(C)(=O)=O)cc2s1 | -4 | -12 | -14 | 0 | -12 | 51* | -21 | -16 | -6 | -8 | -6
COc1cccc(-c2nc(-c3ccccn3)no2)c1OC | -9 | -3 | 12 | -23 | -10 | 3 | / | / | / | / | /
Cc1ccc(/C=C2\SC(=S)N(CC3CCCO3)C2=O)o1 (centres undefined) | -30 | 6 | 6 | 34 | 8 | 7 | / | / | / | / | /
Cc1nc(NC(=O)c2ccccc2)sc1-c1csc(NCCc2ccccc2)n1 | 3 | 30 | 13 | -31 | 63* | 57* | -3 | -1 | 10 | 46 | 12
CCCCc1ccc(-c2nn[nH]n2)nc1 | / | / | / | 17 | / | / | / | / | / | / | /
Cc1cc(N/N=C/c2ccc3c(c2)OCO3)nc2ccccc12 | 27 | 47 | 11 | -425 | 59* | 70* | 28 | 68* | 88* | 35 | 43
CC(Oc1ccc2ccccc2c1)C(=O)N/N=C/c1cccnc1 (centres undefined) | 2 | 2 | 1 | 7 | -9 | -3 | / | / | / | / | /
Cc1cccc(NC(=O)/C=C/c2cccs2)n1 | 5 | 36 | -5 | 7 | 67* | 72* | 56* | 55* | 84* | 77* | 66*

Bioassay records: PubChem BioAssay, Sanford-Burnham Center for Chemical Genomics
